Reference: ChEMBL document CHEMBL1122046, “Quaternary heterocyclylamino beta-lactams: a generic alternative to the classical acylamino side chain” (1982)
In brackets after ≈: the same amount, converted by molar mass.

tested on: not listed separately; experiment: Minimum inhibitory concentration against aerobic organism Salmonella schottmuelleri strain 2837; type: functional; conditions: Salmonella; read-out: MIC
Method in brief: (§1)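 Agar-dilution MIC in µg/mL against aerobic bacterial strains on tryptocase soy agar, with inoculum applied as spots. Most series used 10^5 cfu per spot, and a later series used 10^4 cfu per spot. In some tables, footnoted strains were instead tested on Mueller-Hinton or nutrient agar. β-Lactamase-producing strains are flagged.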

MIC [µg/mL] | SMILES
12.5 (≈ 38.4 µM) | CC1(C)S[C@@H]2[C@H](NC=[N+]3CCCCCC3)C(=O)N2[C@H]1C(=O)[O-]
2 (≈ 4.07 µM) | CCOC(=O)C[n+]1ccc(N[C@@H]2C(=O)N3C(C(=O)[O-])=C(CSc4nnnn4C)CS[C@H]23)cc1
< 0.004 | Cn1nnnc1SCC1=C(C(=O)[O-])N2C(=O)[C@@H](Nc3cc[n+](Cc4ccccc4)cc3)[C@H]2SC1

tested on: Escherichia coli; experiment: MIC against aerobic organism Escherichia coli strain 2891; type: functional; conditions: Escherichia coli; read-out: MIC; method in brief: as §1

MIC [µg/mL] | SMILES
12.5 (≈ 38.4 µM) | CC1(C)S[C@@H]2[C@H](NC=[N+]3CCCCCC3)C(=O)N2[C@H]1C(=O)[O-]
2 (≈ 4.07 µM) | CCOC(=O)C[n+]1ccc(N[C@@H]2C(=O)N3C(C(=O)[O-])=C(CSc4nnnn4C)CS[C@H]23)cc1
0.06 (≈ 0.121 µM) | Cn1nnnc1SCC1=C(C(=O)[O-])N2C(=O)[C@@H](Nc3cc[n+](Cc4ccccc4)cc3)[C@H]2SC1
> 128 | O=C(Cc1cccs1)N[C@@H]1C(=O)N2C(C(=O)[O-])=C(C[n+]3ccccc3)CS[C@H]12 [CEPHALORIDINE]

tested on: Proteus vulgaris; experiment: Minimum inhibitory concentration against aerobic organism Proteus vulgaris strain 2829; type: functional; conditions: Proteus vulgaris; read-out: MIC; method in brief: as §1

MIC [µg/mL] | SMILES
0.5 (≈ 1.54 µM) | CC1(C)S[C@@H]2[C@H](NC=[N+]3CCCCCC3)C(=O)N2[C@H]1C(=O)[O-]
< 0.5 | CCOC(=O)C[n+]1ccc(N[C@@H]2C(=O)N3C(C(=O)[O-])=C(CSc4nnnn4C)CS[C@H]23)cc1
1 (≈ 2.02 µM) | Cn1nnnc1SCC1=C(C(=O)[O-])N2C(=O)[C@@H](Nc3cc[n+](Cc4ccccc4)cc3)[C@H]2SC1
> 128 | O=C(Cc1cccs1)N[C@@H]1C(=O)N2C(C(=O)[O-])=C(C[n+]3ccccc3)CS[C@H]12 [CEPHALORIDINE]

tested on: Proteus mirabilis; experiment: Minimum inhibitory concentration against aerobic organism Proteus mirabilis strain 2830; type: functional; conditions: Proteus mirabilis; read-out: MIC; method in brief: as §1

MIC [µg/mL] | SMILES
> 128 | CC1(C)S[C@@H]2[C@H](NC=[N+]3CCCCCC3)C(=O)N2[C@H]1C(=O)[O-]
128 (≈ 260 µM) | CCOC(=O)C[n+]1ccc(N[C@@H]2C(=O)N3C(C(=O)[O-])=C(CSc4nnnn4C)CS[C@H]23)cc1
32 (≈ 64.6 µM) | Cn1nnnc1SCC1=C(C(=O)[O-])N2C(=O)[C@@H](Nc3cc[n+](Cc4ccccc4)cc3)[C@H]2SC1
16 (≈ 38.5 µM) | O=C(Cc1cccs1)N[C@@H]1C(=O)N2C(C(=O)[O-])=C(C[n+]3ccccc3)CS[C@H]12 [CEPHALORIDINE]

tested on: Klebsiella aerogenes; experiment: Minimum inhibitory concentration against aerobic organism Enterobacter aerogenes strain 2828; type: functional; conditions: not given; method in brief: as §1

MIC [µg/mL] | SMILES
64 (≈ 197 µM) | CC1(C)S[C@@H]2[C@H](NC=[N+]3CCCCCC3)C(=O)N2[C@H]1C(=O)[O-]
2 (≈ 4.04 µM) | Cn1nnnc1SCC1=C(C(=O)[O-])N2C(=O)[C@@H](Nc3cc[n+](Cc4ccccc4)cc3)[C@H]2SC1
8 (≈ 19.3 µM) | O=C(Cc1cccs1)N[C@@H]1C(=O)N2C(C(=O)[O-])=C(C[n+]3ccccc3)CS[C@H]12 [CEPHALORIDINE]

tested on: Enterococcus faecalis; experiment: Minimum inhibitory concentration against aerobic organism Streptococcus faecalis strain 2864; type: functional; conditions: not given; method in brief: as §1

MIC [µg/mL] | SMILES
> 100 | CC1(C)S[C@@H]2[C@H](NC=[N+]3CCCCCC3)C(=O)N2[C@H]1C(=O)[O-]
> 128 | CCOC(=O)C[n+]1ccc(N[C@@H]2C(=O)N3C(C(=O)[O-])=C(CSc4nnnn4C)CS[C@H]23)cc1
128 (≈ 258 µM) | Cn1nnnc1SCC1=C(C(=O)[O-])N2C(=O)[C@@H](Nc3cc[n+](Cc4ccccc4)cc3)[C@H]2SC1
64 (≈ 154 µM) | O=C(Cc1cccs1)N[C@@H]1C(=O)N2C(C(=O)[O-])=C(C[n+]3ccccc3)CS[C@H]12 [CEPHALORIDINE]

tested on: Staphylococcus aureus; experiment: Minimum inhibitory concentration against aerobic organism Staphylococcus aureus strain 2868; type: functional; conditions: Staphylococcus aureus; read-out: MIC; method in brief: as §1

MIC [µg/mL] | SMILES
> 100 | CC1(C)S[C@@H]2[C@H](NC=[N+]3CCCCCC3)C(=O)N2[C@H]1C(=O)[O-]
16 (≈ 32.5 µM) | CCOC(=O)C[n+]1ccc(N[C@@H]2C(=O)N3C(C(=O)[O-])=C(CSc4nnnn4C)CS[C@H]23)cc1
4 (≈ 8.07 µM) | Cn1nnnc1SCC1=C(C(=O)[O-])N2C(=O)[C@@H](Nc3cc[n+](Cc4ccccc4)cc3)[C@H]2SC1
4 (≈ 9.63 µM) | O=C(Cc1cccs1)N[C@@H]1C(=O)N2C(C(=O)[O-])=C(C[n+]3ccccc3)CS[C@H]12 [CEPHALORIDINE]

tested on: Staphylococcus aureus; experiment: Minimum inhibitory concentration against aerobic organism Staphylococcus aureus strain 2865; type: functional; conditions: not given; method in brief: as §1

MIC [µg/mL] | SMILES
8 (≈ 24.6 µM) | CC1(C)S[C@@H]2[C@H](NC=[N+]3CCCCCC3)C(=O)N2[C@H]1C(=O)[O-]
0.25 (≈ 0.504 µM) | Cn1nnnc1SCC1=C(C(=O)[O-])N2C(=O)[C@@H](Nc3cc[n+](Cc4ccccc4)cc3)[C@H]2SC1
0.25 (≈ 0.602 µM) | O=C(Cc1cccs1)N[C@@H]1C(=O)N2C(C(=O)[O-])=C(C[n+]3ccccc3)CS[C@H]12 [CEPHALORIDINE]

tested on: Klebsiella pneumoniae; experiment: Minimum inhibitory concentration against aerobic organism Klebsiella pneumoniae strain 4005; type: functional; conditions: not given; method in brief: as §1

MIC [µg/mL] | SMILES
16 (≈ 49.2 µM) | CC1(C)S[C@@H]2[C@H](NC=[N+]3CCCCCC3)C(=O)N2[C@H]1C(=O)[O-]
8 (≈ 16.1 µM) | Cn1nnnc1SCC1=C(C(=O)[O-])N2C(=O)[C@@H](Nc3cc[n+](Cc4ccccc4)cc3)[C@H]2SC1
0.25 (≈ 0.602 µM) | O=C(Cc1cccs1)N[C@@H]1C(=O)N2C(C(=O)[O-])=C(C[n+]3ccccc3)CS[C@H]12 [CEPHALORIDINE]

tested on: Morganella morganii; experiment: Minimum inhibitory concentration against aerobic organism Morganella morganii strain 2833; conditions: not given

MIC [µg/mL] | SMILES
> 128 | CCOC(=O)C[n+]1ccc(N[C@@H]2C(=O)N3C(C(=O)[O-])=C(CSc4nnnn4C)CS[C@H]23)cc1

tested on: Enterobacter cloacae; experiment: Minimum inhibitory concentration against aerobic organism Enterobacter cloacae strain 2646; type: functional; conditions: Enterobacter cloacae; read-out: MIC; method in brief: as §1

MIC [µg/mL] | SMILES
16 (≈ 32.5 µM) | CCOC(=O)C[n+]1ccc(N[C@@H]2C(=O)N3C(C(=O)[O-])=C(CSc4nnnn4C)CS[C@H]23)cc1
1 (≈ 2.02 µM) | Cn1nnnc1SCC1=C(C(=O)[O-])N2C(=O)[C@@H](Nc3cc[n+](Cc4ccccc4)cc3)[C@H]2SC1
> 128 | O=C(Cc1cccs1)N[C@@H]1C(=O)N2C(C(=O)[O-])=C(C[n+]3ccccc3)CS[C@H]12 [CEPHALORIDINE]

tested on: Streptococcus pyogenes; experiment: Minimum inhibitory concentration against aerobic organism Streptococcus pyogenes strain 3124; type: functional; conditions: Streptococcus pyogenes; read-out: MIC; method in brief: as §1

MIC [µg/mL] | SMILES
< 0.5 | CCOC(=O)C[n+]1ccc(N[C@@H]2C(=O)N3C(C(=O)[O-])=C(CSc4nnnn4C)CS[C@H]23)cc1
0.015 (≈ 0.0303 µM) | Cn1nnnc1SCC1=C(C(=O)[O-])N2C(=O)[C@@H](Nc3cc[n+](Cc4ccccc4)cc3)[C@H]2SC1

tested on: Shigella; experiment: Minimum inhibitory concentration against aerobic organism Shigella species strain 2880; type: functional; conditions: Shigella; read-out: MIC; method in brief: as §1

MIC [µg/mL] | SMILES
12.5 (≈ 38.4 µM) | CC1(C)S[C@@H]2[C@H](NC=[N+]3CCCCCC3)C(=O)N2[C@H]1C(=O)[O-]
< 0.5 | CCOC(=O)C[n+]1ccc(N[C@@H]2C(=O)N3C(C(=O)[O-])=C(CSc4nnnn4C)CS[C@H]23)cc1
< 0.004 | Cn1nnnc1SCC1=C(C(=O)[O-])N2C(=O)[C@@H](Nc3cc[n+](Cc4ccccc4)cc3)[C@H]2SC1

tested on: Pseudomonas aeruginosa; experiment: Minimum inhibitory concentration against aerobic organism Pseudomonas aeruginosa strain 2835; type: functional; conditions: not given; method in brief: as §1

MIC [µg/mL] | SMILES
> 128 | CC1(C)S[C@@H]2[C@H](NC=[N+]3CCCCCC3)C(=O)N2[C@H]1C(=O)[O-]
> 128 | CCOC(=O)C[n+]1ccc(N[C@@H]2C(=O)N3C(C(=O)[O-])=C(CSc4nnnn4C)CS[C@H]23)cc1
> 128 | Cn1nnnc1SCC1=C(C(=O)[O-])N2C(=O)[C@@H](Nc3cc[n+](Cc4ccccc4)cc3)[C@H]2SC1
> 128 | O=C(Cc1cccs1)N[C@@H]1C(=O)N2C(C(=O)[O-])=C(C[n+]3ccccc3)CS[C@H]12 [CEPHALORIDINE]

tested on: Klebsiella pneumoniae; experiment: Minimum inhibitory concentration against aerobic organism Klebsiella pneumoniae strain 2882; type: functional; conditions: Klebsiella pneumoniae; read-out: MIC; method in brief: as §1

MIC [µg/mL] | SMILES
100 (≈ 307 µM) | CC1(C)S[C@@H]2[C@H](NC=[N+]3CCCCCC3)C(=O)N2[C@H]1C(=O)[O-]
4 (≈ 8.14 µM) | CCOC(=O)C[n+]1ccc(N[C@@H]2C(=O)N3C(C(=O)[O-])=C(CSc4nnnn4C)CS[C@H]23)cc1
0.25 (≈ 0.504 µM) | Cn1nnnc1SCC1=C(C(=O)[O-])N2C(=O)[C@@H](Nc3cc[n+](Cc4ccccc4)cc3)[C@H]2SC1

tested on: Morganella morganii; experiment: Minimum inhibitory concentration against aerobic organism Morganella morganii strain 2833; type: functional; conditions: Morganella morganii; read-out: MIC; method in brief: as §1

MIC [µg/mL] | SMILES
> 128 | CC1(C)S[C@@H]2[C@H](NC=[N+]3CCCCCC3)C(=O)N2[C@H]1C(=O)[O-]
16 (≈ 32.3 µM) | Cn1nnnc1SCC1=C(C(=O)[O-])N2C(=O)[C@@H](Nc3cc[n+](Cc4ccccc4)cc3)[C@H]2SC1
> 128 | O=C(Cc1cccs1)N[C@@H]1C(=O)N2C(C(=O)[O-])=C(C[n+]3ccccc3)CS[C@H]12 [CEPHALORIDINE]

tested on: Serratia marcescens; experiment: Minimum inhibitory concentration against aerobic organism Serratia marcescens strain 2852; type: functional; conditions: Serratia marcescens; read-out: MIC; method in brief: as §1

MIC [µg/mL] | SMILES
> 128 | CCOC(=O)C[n+]1ccc(N[C@@H]2C(=O)N3C(C(=O)[O-])=C(CSc4nnnn4C)CS[C@H]23)cc1
64 (≈ 129 µM) | Cn1nnnc1SCC1=C(C(=O)[O-])N2C(=O)[C@@H](Nc3cc[n+](Cc4ccccc4)cc3)[C@H]2SC1

tested on: Salmonella; experiment: Minimum inhibitory concentration against aerobic organism Salmonella strain 3860; type: functional; conditions: not given; method in brief: as §1

MIC [µg/mL] | SMILES
0.125 (≈ 0.384 µM) | CC1(C)S[C@@H]2[C@H](NC=[N+]3CCCCCC3)C(=O)N2[C@H]1C(=O)[O-]
1 (≈ 2.02 µM) | Cn1nnnc1SCC1=C(C(=O)[O-])N2C(=O)[C@@H](Nc3cc[n+](Cc4ccccc4)cc3)[C@H]2SC1
0.5 (≈ 1.2 µM) | O=C(Cc1cccs1)N[C@@H]1C(=O)N2C(C(=O)[O-])=C(C[n+]3ccccc3)CS[C@H]12 [CEPHALORIDINE]

tested on: Klebsiella aerogenes; experiment: Minimum inhibitory concentration against aerobic organism Enterobacter aerogenes strain 2906; type: functional; conditions: Klebsiella aerogenes; read-out: MIC; method in brief: as §1

MIC [µg/mL] | SMILES
32 (≈ 65.1 µM) | CCOC(=O)C[n+]1ccc(N[C@@H]2C(=O)N3C(C(=O)[O-])=C(CSc4nnnn4C)CS[C@H]23)cc1
8 (≈ 16.1 µM) | Cn1nnnc1SCC1=C(C(=O)[O-])N2C(=O)[C@@H](Nc3cc[n+](Cc4ccccc4)cc3)[C@H]2SC1
